From ChEMBL document CHEMBL4007441, “Novel Design of Heptad Amphiphiles To Enhance Cell Selectivity, Salt Resistance, Antibiofilm Properties and Their Membrane-Disruptive Mechanism” (J Med Chem, 2017)
≈ marks a conversion by molar mass, not a printed value.

Columns and labels:
RAW264.7 = experiment: Cytotoxicity in mouse RAW264.7 cells after 24 hrs by MTT assay; type: cell-based; conditions: raw264.7, 24 h
Pseudomonas aeruginosa [1] = experiment: Antibacterial activity against Pseudomonas aeruginosa ATCC 27853 assessed as induction of outer membrane permeabilization by measuring NPN uptake by spectrofluorophotometric analysis; type: functional
Outline: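 Exponential-phase cells were washed in HEPES pH 7.4 with 5 mM glucose and diluted to about 10^5 CFU/mL. NPN was added at 10 µM final, then peptide at varying concentrations. Fluorescence (ex 350/em 420 nm) was followed to plateau. Values are % NPN uptake relative to polymyxin B at 10 mg/L (100%). Three experiments, duplicates.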

Pseudomonas aeruginosa [2] = experiment: Antibacterial activity against Pseudomonas aeruginosa CICC 10419 after 18 hrs by broth microdilution method; type: functional
Outline: (§1)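 Broth microdilution in Mueller-Hinton broth. Exponential-phase bacteria (37 °C, 220 rpm shaking) were diluted to about 1 × 10^6 CFU/mL and mixed 1:1 with two-fold serial peptide dilutions. MIC is the lowest concentration with no visible turbidity after 18 h at 37 °C. Controls were uninoculated MHB and untreated culture. Run at least three times, two replicates each.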

Pseudomonas aeruginosa [3] = experiment: Antibacterial activity against gentamicin-resistant Pseudomonas aeruginosa 11421 after 18 hrs by broth microdilution method; type: functional; conditions: Pseudomonas aeruginosa, 11421, 18 h
Outline: (§2)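 Broth microdilution in Mueller-Hinton broth. Exponential-phase bacteria (37 °C, 220 rpm shaking) were diluted to about 1 × 10^6 CFU/mL and mixed 1:1 with two-fold serial peptide dilutions. Controls were uninoculated MHB and untreated culture. Run at least three times, two replicates each.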

Staphylococcus aureus = experiment: Antibacterial activity against Staphylococcus aureus ATCC 29213 after 18 hrs by broth microdilution method; type: functional
Outline: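 Broth microdilution. Exponential-phase bacteria grown in MHB at 37 °C, diluted to about 1 × 10^6 CFU/mL in MHB and mixed 1:1 with two-fold dilutions of peptide. MIC is the lowest concentration with no visible turbidity after 18 h at 37 °C. Controls were uninoculated broth and peptide-free culture. At least three repeats, duplicates each.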

Pseudomonas aeruginosa [4] = experiment: Antibacterial activity against Pseudomonas aeruginosa 26305 clinical isolate after 18 hrs by broth microdilution method; type: functional
Pseudomonas aeruginosa [5] = experiment: Antibacterial activity against Pseudomonas aeruginosa 25349 clinical isolate after 18 hrs by broth microdilution method; type: functional
Pseudomonas aeruginosa [6] = experiment: Antibacterial activity against Pseudomonas aeruginosa CICC 21630 after 18 hrs by broth microdilution method; type: functional; outline: as §1
Pseudomonas aeruginosa [7] = experiment: Antibacterial activity against ciprofloxacin-resistant Pseudomonas aeruginosa 11411 after 18 hrs by broth microdilution method; type: functional; outline: as §2
Escherichia coli = experiment: microbe, parasite or virus in culture; conditions: ATCC 25922, 18 h
Pseudomonas aeruginosa [8] = experiment: Antibacterial activity against Pseudomonas aeruginosa 21328 clinical isolate after 18 hrs by broth microdilution method; type: functional; conditions: Pseudomonas aeruginosa, 21328, 18 h
Pseudomonas aeruginosa [9] = experiment: Antibacterial activity against Pseudomonas aeruginosa CICC 21625 after 18 hrs by broth microdilution method; type: functional; outline: as §1
Pseudomonas aeruginosa [10] = experiment: Antibacterial activity against ceftazidime-resistant Pseudomonas aeruginosa 11431 after 18 hrs by broth microdilution method; type: functional; outline: as §1
Pseudomonas aeruginosa [11] = experiment: Antibacterial activity against Pseudomonas aeruginosa ATCC 27853 after 18 hrs by broth microdilution method; type: functional; outline: as §1
Pseudomonas aeruginosa [12] = experiment: Antibacterial activity against Pseudomonas aeruginosa ATCC 27853 assessed as induction of cytoplasmic membrane depolarization after 90 min incubation under dark condition by diSC3-5 dye-based fluorescence analysis; type: functional
Outline: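 Exponential-phase cells were washed three times in 5 mM HEPES (pH 7.4). diSC3-5 (0.4 µM final) and KCl (0.1 M final) were added, then the cells were incubated 90 min at 37 °C in the dark. Peptide at a range of concentrations was added and fluorescence followed at ex 622/em 670 nm. Three independent experiments, duplicates each.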

Pseudomonas aeruginosa [13] = experiment: Antibacterial activity against Pseudomonas aeruginosa ATCC 27853 assessed as induction of membrane integrity disruption at MIC after 15 mins by PI-staining based flow cytometry (reference value: 4.7%)
Lipopolysaccharide (LPS) = experiment: Binding affinity to Pseudomonas aeruginosa ATCC 27853 LPS by SPR spectroscopic analysis
Outline: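 Biacore SPR. Peptides were amine-coupled to CM5 chips at 20 µg/mL in 10 mM acetate pH 6.0, giving about 1300 RU. LPS at 3.125–12.5 µg/mL in 20 mM Tris/100 mM NaCl pH 7.4 was flowed at 10 µL/min. Surfaces were regenerated with 50 mM NaOH plus 0.05% SDS. Three independent runs.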

Pseudomonas aeruginosa [14] = experiment: Drug uptake in Pseudomonas aeruginosa ATCC 27853 treated with FITC-labeled compound at MIC after 30 mins by confocal fluorescence microscopy; type: ADME; conditions: 0.5 h
Outline: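 Cells were pelleted at 5,000 g for 5 min, washed three times in PBS, smeared and imaged by confocal microscopy with 488 nm excitation.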

[15] = Pseudomonas aeruginosa, 26305, 18 h
[16] = Pseudomonas aeruginosa, 25349, 18 h
[17] = Pseudomonas aeruginosa, 11411, 18 h
[18] = Pseudomonas aeruginosa, 11431, 18 h

Row | Compound | CC10 (RAW264.7) [µg/mL] | Activity (Pseudomonas aeruginosa [1]) | MIC (Pseudomonas aeruginosa [2]; CICC 10419, 18 h) [µg/mL] | MIC (Pseudomonas aeruginosa [3]) [µg/mL] | MIC (Staphylococcus aureus; ATCC 29213, 18 h) [µg/mL] | MIC (Pseudomonas aeruginosa [4]; [15]) [µg/mL] | MIC (Pseudomonas aeruginosa [5]; [16]) [µg/mL] | MIC (Pseudomonas aeruginosa [6]; CICC 21630, 18 h) [µg/mL] | MIC (Pseudomonas aeruginosa [7]; [17]) [µg/mL] | MIC (Escherichia coli) [µg/mL] | MIC (Pseudomonas aeruginosa [8]) [µg/mL] | MIC (Pseudomonas aeruginosa [9]; CICC 21625, 18 h) [µg/mL] | MIC (Pseudomonas aeruginosa [10]; [18]) [µg/mL] | MIC (Pseudomonas aeruginosa [11]; ATCC 27853, 18 h) [µg/mL] | further results
1 | H-ARRARRRWRRRARRA-NH2 | > 256 | Dose-dependent effect | 256 | 256 | 64 | 256 | 32 | 256 | 256 | 64 | 256 | 256 | 256 | 128 | –
2 | H-LRRLRRRLRRLRRRWRRRLRRLRRRLRRL-OH | 128 | Dose-dependent effect | 4 | 16 | 16 | 16 | 8 | 4 | 8 | 8 | 8 | 8 | 8 | 8 | –
3 | GENTAMICIN [listing 1 of 2 here] | > 256 | – | – | – | – | – | – | – | – | – | – | – | – | – | –
4 | O=C(O)c1cn(C2CC2)c2cc(N3CCNCC3)c(F)cc2c1=O [CIPROFLOXACIN] | – | – | – | 16 (≈ 48.3 µM) | 4 (≈ 12.1 µM) | – | – | 16 (≈ 48.3 µM) | – | – | – | – | – | 4 (≈ 12.1 µM) | –
5 | H-FRRFRRRWRRRFRRF-NH2 | 256 | Dose-dependent effect | 256 | 256 | 16 | 64 | 8 | 32 | 256 | 8 | 256 | 256 | 16 | 8 | –
6 | GENTAMICIN [listing 2 of 2 here] | – | – | – | – | – | – | – | – | – | – | – | – | – | – | MIC (Pseudomonas aeruginosa [2]): 16 µg/mL; MIC (Staphylococcus aureus): 1 µg/mL; MIC (Pseudomonas aeruginosa [4]): 2 µg/mL; MIC (Pseudomonas aeruginosa [5]): 4 µg/mL; MIC (Pseudomonas aeruginosa [6]): 8 µg/mL; MIC (Pseudomonas aeruginosa [7]): 32 µg/mL; MIC (Pseudomonas aeruginosa [9]): 32 µg/mL; MIC (Pseudomonas aeruginosa [10]): 8 µg/mL; MIC (Pseudomonas aeruginosa [11]): 2 µg/mL
7 | H-LRRLRRRWLRRLRRR-NH2 | > 256 | Dose-dependent effect | 256 | 256 | 64 | 64 | 32 | 32 | 128 | > 128 | 128 | 64 | 64 | 32 | Activity (Pseudomonas aeruginosa [12]): Dose-dependent effect; Activity (Pseudomonas aeruginosa [13]): 57%
8 | CC(C)(O/N=C(\C(=O)N[C@@H]1C(=O)N2C(C(=O)[O-])=C(C[n+]3ccccc3)CS[C@H]12)c1csc(N)n1)C(=O)O [CEFTAZIDIME] | > 256 | – | 32 (≈ 58.5 µM) | 32 (≈ 58.5 µM) | 16 (≈ 29.3 µM) | 128 (≈ 234 µM) | 64 (≈ 117 µM) | 8 (≈ 14.6 µM) | 32 (≈ 58.5 µM) | 2 (≈ 3.66 µM) | 256 (≈ 468 µM) | 32 (≈ 58.5 µM) | 256 (≈ 468 µM) | 2 (≈ 3.66 µM) | –
9 | H-WRRWRRRWRRRWRRW-NH2 | 128 | Dose-dependent effect | 256 | 256 | 16 | 32 | 32 | 16 | 256 | 32 | 256 | 256 | 8 | 4 | –
10 | H-LRRLRRRWRRRLRRL-NH2 | 256 | Dose-dependent effect | 32 | 32 | 16 | 32 | 8 | 16 | 32 | 16 | 32 | 16 | 16 | 16 | Activity (Pseudomonas aeruginosa [12]): Dose-dependent effect; Activity (Pseudomonas aeruginosa [13]): 93%
11 | CC[C@H](C)[C@H](NC(=O)CN)C(=O)NCC(=O)N[C@@H](C)C(=O)N[C@H](C(=O)N[C@@H](CC(C)C)C(=O)N[C@@H](CCCCN)C(=O)N[C@H](C(=O)N[C@@H](CC(C)C)C(=O)N[C@H](C(=O)N[C@H](C(=O)NCC(=O)N[C@@H](CC(C)C)C(=O)N1CCC[C@H]1C(=O)N[C@@H](C)C(=O)N[C@@H](CC(C)C)C(=O)N[C@H](C(=O)N[C@@H](CO)C(=O)N[C@@H](Cc1c[nH]c2ccccc12)C(=O)N[C@H](C(=O)N[C@@H](CCCCN)C(=O)N[C@@H](CCCNC(=N)N)C(=O)N[C@@H](CCCCN)C(=O)N[C@@H](CCCNC(=N)N)C(=O)N[C@@H](CCC(N)=O)C(=O)N[C@@H](CCC(N)=O)C(N)=O)[C@@H](C)CC)[C@@H](C)CC)[C@@H](C)O)[C@@H](C)O)C(C)C)C(C)C [MELITTIN] | 0.5 (≈ 0.176 µM) | – | – | – | – | – | – | – | – | – | – | – | – | – | Activity (Lipopolysaccharide (LPS)): Dose-dependent effect; Drug uptake (Pseudomonas aeruginosa [14]): Active
